Experiments:
[1] = target: T1, pre-let-7d−Lin28 interaction (Mus musculus, UniProt Q8K3Y3); experiment: electrophoretic mobility shift assay; type: binding, murine; details: pre-let-7d with Lin28, dose response
T1 sequence (Q8K3Y3 2-209): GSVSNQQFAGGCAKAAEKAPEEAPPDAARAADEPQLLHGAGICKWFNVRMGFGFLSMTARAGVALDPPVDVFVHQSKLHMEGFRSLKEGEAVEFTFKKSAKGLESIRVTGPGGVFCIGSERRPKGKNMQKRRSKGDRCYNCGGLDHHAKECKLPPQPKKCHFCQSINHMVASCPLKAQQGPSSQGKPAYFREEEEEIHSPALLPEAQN

biotinylated pre-let-7d = experiment: SPR binding to biotinylated pre-let-7d; details: 100, 50, 25, 12.5 and 6.25 µM
[2] = target: Dicer-mediated pre-let-7d maturation (Homo sapiens, UniProt Q9UPY3); experiment: Selectivity: Dicer-mediated pre-let-7d maturation; type: biochemical; details: compound at 100 µM
[3] = target: eIF4E−4E-BP1 protein-protein interaction (Homo sapiens, UniProt P06730); experiment: Selectivity: cat-ELCCA of the eIF4E−4E-BP1 protein-protein interaction; type: binding; details: compound at 100 µM
[4] = target: T2, pre-let-7d–Lin28A interaction (Mus musculus, UniProt Q8K3Y3); experiment: cat-ELCCA of the pre-let-7d–Lin28A interaction; type: binding, murine
T2 sequence (Q8K3Y3 2-209): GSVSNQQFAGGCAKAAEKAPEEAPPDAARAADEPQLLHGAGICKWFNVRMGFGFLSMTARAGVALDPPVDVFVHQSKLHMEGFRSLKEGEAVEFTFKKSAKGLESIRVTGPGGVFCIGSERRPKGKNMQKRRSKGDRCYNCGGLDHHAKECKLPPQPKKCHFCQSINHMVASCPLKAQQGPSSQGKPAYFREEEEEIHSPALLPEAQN
Summary of the method: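 Murine Lin28A, expressed as an N-terminal HaloTag fusion and biotin-labelled, was immobilised in streptavidin-coated wells. Wells were then incubated with pre-let-7d bearing a 5′-trans-cyclooctene click handle. Bound RNA was detected by click reaction with methyltetrazine-labelled HRP, then HRP substrate, with chemiluminescence as read-out. Washing steps were included.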

[5] = target: T3, HaloTag-mLin28A (biotinylated) (Mus musculus, UniProt Q8K3Y3 1-209); experiment: cat-ELCCA
T3 sequence: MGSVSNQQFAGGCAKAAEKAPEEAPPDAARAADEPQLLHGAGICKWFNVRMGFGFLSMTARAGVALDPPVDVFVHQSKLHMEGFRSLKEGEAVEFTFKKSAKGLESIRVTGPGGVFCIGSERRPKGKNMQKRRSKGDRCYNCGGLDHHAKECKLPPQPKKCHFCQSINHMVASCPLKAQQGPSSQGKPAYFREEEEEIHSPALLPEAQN

Dicer-mediated pre-let-7d maturation, sequence (Q9UPY3 whole entry): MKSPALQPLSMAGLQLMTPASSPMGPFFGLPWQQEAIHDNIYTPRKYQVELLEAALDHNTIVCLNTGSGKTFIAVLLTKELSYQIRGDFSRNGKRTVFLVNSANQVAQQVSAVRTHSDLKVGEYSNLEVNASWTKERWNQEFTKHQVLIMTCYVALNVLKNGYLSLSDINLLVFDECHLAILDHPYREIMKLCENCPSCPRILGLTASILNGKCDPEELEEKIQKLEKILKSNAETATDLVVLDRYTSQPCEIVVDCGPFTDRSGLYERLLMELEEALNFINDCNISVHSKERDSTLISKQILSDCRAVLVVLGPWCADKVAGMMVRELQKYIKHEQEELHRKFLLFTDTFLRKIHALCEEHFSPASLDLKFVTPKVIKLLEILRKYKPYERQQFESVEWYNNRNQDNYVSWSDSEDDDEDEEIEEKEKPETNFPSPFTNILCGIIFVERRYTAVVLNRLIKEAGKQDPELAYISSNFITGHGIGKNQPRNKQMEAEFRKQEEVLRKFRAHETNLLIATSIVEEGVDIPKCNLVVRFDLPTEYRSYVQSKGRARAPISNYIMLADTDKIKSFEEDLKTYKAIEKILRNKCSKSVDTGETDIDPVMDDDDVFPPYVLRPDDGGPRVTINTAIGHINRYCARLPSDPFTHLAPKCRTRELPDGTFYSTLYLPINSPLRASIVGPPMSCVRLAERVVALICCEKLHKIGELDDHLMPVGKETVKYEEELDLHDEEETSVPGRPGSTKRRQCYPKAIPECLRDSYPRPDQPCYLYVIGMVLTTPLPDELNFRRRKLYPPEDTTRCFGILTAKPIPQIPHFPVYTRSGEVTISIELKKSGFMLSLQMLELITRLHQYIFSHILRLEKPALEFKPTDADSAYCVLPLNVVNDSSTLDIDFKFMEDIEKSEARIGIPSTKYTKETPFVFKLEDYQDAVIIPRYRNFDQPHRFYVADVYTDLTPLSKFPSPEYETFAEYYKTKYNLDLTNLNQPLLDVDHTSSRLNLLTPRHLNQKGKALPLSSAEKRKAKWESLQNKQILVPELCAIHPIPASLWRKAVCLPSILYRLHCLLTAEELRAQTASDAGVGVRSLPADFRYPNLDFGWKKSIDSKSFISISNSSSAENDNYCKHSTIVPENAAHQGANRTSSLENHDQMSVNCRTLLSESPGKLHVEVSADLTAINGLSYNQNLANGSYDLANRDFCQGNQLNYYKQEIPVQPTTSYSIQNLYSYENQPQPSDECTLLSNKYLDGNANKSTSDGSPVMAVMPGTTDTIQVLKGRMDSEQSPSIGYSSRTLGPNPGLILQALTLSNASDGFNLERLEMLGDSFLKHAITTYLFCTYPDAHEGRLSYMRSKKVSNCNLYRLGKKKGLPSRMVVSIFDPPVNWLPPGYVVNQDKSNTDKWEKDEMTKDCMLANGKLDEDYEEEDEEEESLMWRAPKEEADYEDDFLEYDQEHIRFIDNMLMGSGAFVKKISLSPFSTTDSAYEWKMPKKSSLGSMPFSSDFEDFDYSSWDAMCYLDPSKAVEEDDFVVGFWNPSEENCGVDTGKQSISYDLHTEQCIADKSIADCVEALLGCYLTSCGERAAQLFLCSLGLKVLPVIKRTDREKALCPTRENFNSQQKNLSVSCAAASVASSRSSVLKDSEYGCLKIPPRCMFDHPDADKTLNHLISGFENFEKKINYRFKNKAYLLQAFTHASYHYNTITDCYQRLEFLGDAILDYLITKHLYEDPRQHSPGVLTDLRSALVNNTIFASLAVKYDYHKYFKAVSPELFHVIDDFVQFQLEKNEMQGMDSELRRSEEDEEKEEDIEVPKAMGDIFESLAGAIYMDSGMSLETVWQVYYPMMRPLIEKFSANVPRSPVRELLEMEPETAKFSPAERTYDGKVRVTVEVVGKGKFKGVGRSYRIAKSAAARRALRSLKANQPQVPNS
eIF4E−4E-BP1 protein-protein interaction, sequence (P06730 whole entry): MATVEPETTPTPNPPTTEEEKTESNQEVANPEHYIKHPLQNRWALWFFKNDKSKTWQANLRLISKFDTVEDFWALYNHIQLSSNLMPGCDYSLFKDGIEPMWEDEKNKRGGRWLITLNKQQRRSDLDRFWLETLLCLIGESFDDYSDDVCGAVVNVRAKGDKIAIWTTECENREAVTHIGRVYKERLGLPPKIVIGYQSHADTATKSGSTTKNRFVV

Question: Which “activity in EMSA” value [1] does the source give for `Cc1ccc(S(=O)(=O)Nc2ccc(F)cc2NS(=O)(=O)c2ccc(C)cc2)cc1` [CCG-233094] here?
Answer: The value was “concentration-responsive activity”.

Question: What about the “binding to pre-let-7d (SPR)” value (biotinylated pre-let-7d) of the same molecule?
Answer: Its value is “not pre-let-7d”.

Question: And the “inhibition of Dicer-mediated pre-let-7d maturation” value [2]?
Answer: The value was “insignificant inhibition”.

Question: And the “inhibition of cat-ELCCA-based PPI assay” value [3]?
Answer: The value was “insignificant inhibition”.

Question: Which “activity (inhibition of pre-let-7d–Lin28A)” value [4] does the source give for `O=S(=O)(c1ccccc1)N1CCN(S(=O)(=O)c2ccccc2)c2ccccc21` [Compound 5] here?
Answer: Its value is “inactive”.

Question: `O=C(Nc1ccccc1NC(=O)c1ccccc1)c1ccccc1` [Compound 6] was tested. Which “activity (inhibition of pre-let-7d–Lin28A)” value [4] did it give?
Answer: The value was “inactive”.

Question: `O=S(=O)(Nc1cccc(NS(=O)(=O)c2ccccc2)c1)c1ccccc1` [Compound 4, N,N′-(1,3-phenylene)dibenzenesulfonamide] was tested. Which “activity (inhibition of pre-let-7d–Lin28A)” value [4] did it give?
Answer: Its value is “inactive”.

Question: `Cc1ccc(S(=O)(=O)Nc2ccc(C)cc2NS(=O)(=O)c2cccc(C(F)(F)F)c2)cc1` [CCG-234459] was tested. Which “activity in EMSA” value [1] did it give?
Answer: Its value is “concentration-responsive activity”.

Question: What about the “binding to pre-let-7d (SPR)” value (biotinylated pre-let-7d) of the same molecule?
Answer: Its value is “not pre-let-7d”.

Question: And the “inhibition of Dicer-mediated pre-let-7d maturation” value [2]?
Answer: Its value is “insignificant inhibition”.

Question: And the “inhibition of cat-ELCCA-based PPI assay” value [3]?
Answer: The value was “insignificant inhibition”.

Question: `Nc1ccccc1NS(=O)(=O)c1ccccc1` [Compound 3] was tested. Which “activity (inhibition of pre-let-7d–Lin28A)” value [4] did it give?
Answer: Its value is “inactive”.

B1: 5'-TCO-pre-let-7d (structured_RNA)
RNA: AGAGGUAGUAGGUUGCAUAGUUUUAGGGCAGGGAUUUUGCCCACAAGGAGGUAACUAUACGACCUGCUGCCUUUCU
modifications: 5'-phosphate pentylamine (N5) linked to TCO-PEG4
Question: Which Kd [5] does the source give for B1 here?
Answer: Its Kd is 106 nM.

Source: article PMC6004563 (ACS Medicinal Chemistry Letters, 2018)
